Experimental data as given in ChEMBL document CHEMBL1153713, “Effect of chirality of small molecule organofluorine inhibitors of amyloid self-assembly on inhibitor potency” (Bioorg Med Chem Lett, 2009).
Activity calls are given as the source filed them. No cut-off for these calls is given here.

What was measured:
[1] = Inhibition of amyloid beta (1 to 40) after 140 hrs by thioflavin-T assay
In short: (§1)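 Synthetic Aβ1-40 dissolved in 100 mM NaOH (40 mg/ml), diluted to 100 μM final in 10 mM HEPES, 100 mM NaCl, 0.02% NaN3, pH 7.4; inhibitor added from DMSO at inhibitor/Aβ = 10. Incubated at 37°C, 77 rpm shaking, up to 140 h. Aliquots into 5 μM ThT in glycine-NaOH pH 8.5; ex 430/em 484 nm, 0 h background subtracted, normalized to inhibitor-free control.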

[2] = Inhibition of amyloid beta (1 to 40) after 94 hrs by thioflavin-T assay relative to control; in short: as §1
[3] = Inhibition of amyloid beta (1 to 40) fibrillation by atomic force microscopy relative to control; settings: concentration not given here
In short: (§2)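 Aβ1-40 (100 μM in HEPES/NaCl/NaN3, pH 7.4) incubated with inhibitor (DMSO stock, 10:1 inhibitor:peptide) at 37°C with gentle shaking. Aliquots diluted in the same HEPES buffer, 2-5 μL spotted on freshly cleaved mica. Imaged by non-contact AFM over 10 μm2 scans and compared with inhibitor-free control.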

[4] = Inhibition of amyloid beta (1 to 40) fibrillation by atomic force microscopy; in short: as §2

Activity [1]	Activity [2]	inhibition [3] [%]	Activity [4]	SMILES
Active	Active	60	Active	CCOC(=O)[C@@](O)(c1c[nH]c2ccc(Cl)cc12)C(F)(F)F
Active	Active	–	Active	CCOC(=O)[C@@](O)(c1c[nH]c2ccc(Br)cc12)C(F)(F)F
Active	Active	60	Active	CCOC(=O)[C@](O)(c1c[nH]c2ccc(Br)cc12)C(F)(F)F
Active	Active	60	Active	CCOC(=O)[C@](O)(c1c[nH]c2ccc(Cl)cc12)C(F)(F)F

SMILES	Activity [1]	Activity [2]	inhibition [3] [%]	Activity [4]
CCOC(=O)[C@@](O)(c1c[nH]c2ccc(I)cc12)C(F)(F)F	Active	Active	–	Active
CCOC(=O)[C@](O)(c1c[nH]c2ccc(I)cc12)C(F)(F)F	Active	Active	–	Active
